Experimental data from ChEMBL document CHEMBL2346629, “Discovery and characterization of novel allosteric FAK inhibitors” (Eur J Med Chem, 2013).

What was measured:
[1] = system: Proto-oncogene tyrosine-protein kinase receptor Ret (Homo sapiens), P07949 [V804L]; experiment: Inhibition of RET V804L mutant (unknown origin) using [gamma-33P]ATP assessed as residual activity at 3 uM
[2] = target: Serine/threonine-protein kinase PAK 2 (Homo sapiens) (UniProt Q13177); experiment: Inhibition of PAK2 (unknown origin) using [gamma-33P]ATP assessed as residual activity at 3 uM
[3] = target: Serine/threonine-protein kinase NLK (Homo sapiens) (UniProt Q9UBE8); experiment: Inhibition of NLK (unknown origin) using [gamma-33P]ATP assessed as residual activity at 3 uM
[4] = target: Serine/threonine-protein kinase 24 (Homo sapiens) (UniProt Q9Y6E0); experiment: Inhibition of MST3 (unknown origin) using [gamma-33P]ATP assessed as residual activity at 3 uM
[5] = target: Serine/threonine-protein kinase 3 (Homo sapiens) (UniProt Q13188); experiment: Inhibition of MST2 (unknown origin) using [gamma-33P]ATP assessed as residual activity at 3 uM
[6] = target: Serine/threonine-protein kinase 4 (Homo sapiens) (UniProt Q13043); experiment: Inhibition of MST1 (unknown origin) using [gamma-33P]ATP assessed as residual activity at 3 uM
[7] = target: Serine/threonine-protein kinase MARK2 (Homo sapiens) (UniProt Q7KZI7); experiment: Inhibition of MARK2 (unknown origin) using [gamma-33P]ATP assessed as residual activity at 3 uM
Method in brief: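 Contract radiometric panel screen of 288 kinases (261 wild-type, 27 mutant). Inhibition was read by [gamma-33P]ATP radioactivity incorporation.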

[8] = target: Dual specificity protein kinase CLK2 (Homo sapiens) (UniProt P49760); experiment: Inhibition of CLK2 (unknown origin) using [gamma-33P]ATP assessed as residual activity at 3 uM
Method in brief: (§1)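 Reaction Biology HotSpot radiometric profiling panel of 288 kinases (261 wild-type, 27 mutant). Kinase activity was read out by incorporation of [γ-33P]ATP.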

[9] = target: Serine/threonine-protein kinase Chk1 (Homo sapiens) (UniProt O14757); experiment: Inhibition of CHK1 (unknown origin) using [gamma-33P]ATP assessed as residual activity at 3 uM
Method in brief: (§2)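 Radiometric profiling across 288 kinases (261 wild-type, 27 mutant), run as an outsourced service. Inhibition read out as [gamma-33P]ATP incorporation into substrate.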

[10] = target: Serine/threonine-protein kinase Chk2 (Homo sapiens, UniProt O96017); experiment: Inhibition of CHK2 (unknown origin) using [gamma-33P]ATP assessed as residual activity at 3 uM
[11] = target: Cyclin-dependent kinase 5/CDK5 activator 1 (Homo sapiens) (UniProt Q00535+Q15078); experiment: Inhibition of CDK5/p35 (unknown origin) using [gamma-33P]ATP assessed as residual activity at 3 uM; assay type: protein-complex assay; method in brief: as §2
[12] = target: LIM domain kinase 1 (Homo sapiens) (UniProt P53667); experiment: Inhibition of LIMK1 (unknown origin) using [gamma-33P]ATP assessed as residual activity at 3 uM
Method in brief: (§3)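 Radiometric kinase profiling service covering 288 kinases (261 wild-type, 27 mutant). Inhibition was read as incorporation from [γ-³³P]ATP.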

[13] = target: Mitogen-activated protein kinase 8 (Homo sapiens) (UniProt P45983); experiment: Inhibition of JNK1a1 (unknown origin) using [gamma-33P]ATP assessed as residual activity at 3 uM; method in brief: as §3
[14] = target: Activin receptor type-1B (Homo sapiens) (UniProt P36896); experiment: Inhibition of ALK4 (unknown origin) using [gamma-33P]ATP assessed as residual activity at 3 uM; method in brief: as §2
[15] = system: Tyrosine-protein kinase ABL1 (Homo sapiens), P00519 [H396P]; experiment: Inhibition of ABL1 H396P mutant (unknown origin) using [gamma-33P]ATP assessed as residual activity at 3 uM; method in brief: as §2
[16] = target: Death-associated protein kinase 3 (Homo sapiens) (UniProt O43293); experiment: Inhibition of ZIPK (unknown origin) using [gamma-33P]ATP assessed as residual activity at 3 uM
[17] = target: Receptor-interacting serine/threonine-protein kinase 2 (Homo sapiens) (UniProt O43353); experiment: Inhibition of RIPK2 (unknown origin) using [gamma-33P]ATP assessed as residual activity at 3 uM
[18] = target: Mitogen-activated protein kinase kinase kinase kinase 2 (Homo sapiens) (UniProt Q12851); experiment: Inhibition of GCK (unknown origin) using [gamma-33P]ATP assessed as residual activity at 3 uM
[19] = target: Macrophage colony-stimulating factor 1 receptor (Homo sapiens) (UniProt P07333); experiment: Inhibition of FMS (unknown origin) using [gamma-33P]ATP assessed as residual activity at 3 uM; method in brief: as §3
[20] = target: Tyrosine-protein kinase Fer (Homo sapiens) (UniProt P16591); experiment: Inhibition of FER (unknown origin) using [gamma-33P]ATP assessed as residual activity at 3 uM; method in brief: as §1
[21] = target: Ephrin type-B receptor 1 (Homo sapiens) (UniProt P54762); experiment: Inhibition of EPHB1 (unknown origin) using [gamma-33P]ATP assessed as residual activity at 3 uM; method in brief: as §1
[22] = target: cAMP-dependent protein kinase catalytic subunit PRKX (Homo sapiens) (UniProt P51817); experiment: Inhibition of PRKX (unknown origin) using [gamma-33P]ATP assessed as residual activity at 3 uM
[23] = target: Serine/threonine-protein kinase PLK3 (Homo sapiens) (UniProt Q9H4B4); experiment: Inhibition of PLK3 (unknown origin) using [gamma-33P]ATP assessed as residual activity at 3 uM
[24] = target: Serine/threonine-protein kinase PLK1 (Homo sapiens) (UniProt P53350); experiment: Inhibition of PLK1 (unknown origin) using [gamma-33P]ATP assessed as residual activity at 3 uM
[25] = target: Serine/threonine-protein kinase PLK2 (Homo sapiens) (UniProt Q9NYY3); experiment: Inhibition of PLK2 (unknown origin) using [gamma-33P]ATP assessed as residual activity at 3 uM
[26] = target: cGMP-dependent protein kinase 2 (Homo sapiens) (UniProt Q13237); experiment: Inhibition of PKG2 (unknown origin) using [gamma-33P]ATP assessed as residual activity at 3 uM
[27] = target: cGMP-dependent protein kinase 1 (Homo sapiens) (UniProt Q13976); experiment: Inhibition of PKG1a (unknown origin) using [gamma-33P]ATP assessed as residual activity at 3 uM
[28] = target: Protein kinase C beta type (Homo sapiens) (UniProt P05771); experiment: Inhibition of PKCb1 (unknown origin) using [gamma-33P]ATP assessed as residual activity at 3 uM
[29] = target: Discoidin domain-containing receptor 2 (Homo sapiens) (UniProt Q16832); experiment: Inhibition of DDR2 (unknown origin) using [gamma-33P]ATP assessed as residual activity at 3 uM; method in brief: as §1
[30] = target: Serine/threonine-protein kinase pim-2 (Homo sapiens) (UniProt Q9P1W9); experiment: Inhibition of PIM2 (unknown origin) using [gamma-33P]ATP assessed as residual activity at 3 uM
[31] = target: Platelet-derived growth factor receptor beta (Homo sapiens) (UniProt P09619); experiment: Inhibition of PDGFRb (unknown origin) using [gamma-33P]ATP assessed as residual activity at 3 uM

Mitogen-activated protein kinase 8 (Homo sapiens), sequence (P45983 whole entry): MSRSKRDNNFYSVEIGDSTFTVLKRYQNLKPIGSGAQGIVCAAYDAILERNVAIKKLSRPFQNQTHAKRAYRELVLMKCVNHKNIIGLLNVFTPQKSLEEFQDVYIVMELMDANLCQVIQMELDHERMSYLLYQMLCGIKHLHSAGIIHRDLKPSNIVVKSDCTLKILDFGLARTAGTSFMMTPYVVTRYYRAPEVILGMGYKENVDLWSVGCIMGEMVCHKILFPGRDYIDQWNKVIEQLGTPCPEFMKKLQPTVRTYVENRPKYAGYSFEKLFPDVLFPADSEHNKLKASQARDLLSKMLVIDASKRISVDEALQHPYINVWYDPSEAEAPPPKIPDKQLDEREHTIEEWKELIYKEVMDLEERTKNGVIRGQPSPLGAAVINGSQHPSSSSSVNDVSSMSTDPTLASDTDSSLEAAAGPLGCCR
Serine/threonine-protein kinase 4 (Homo sapiens), sequence (Q13043 whole entry): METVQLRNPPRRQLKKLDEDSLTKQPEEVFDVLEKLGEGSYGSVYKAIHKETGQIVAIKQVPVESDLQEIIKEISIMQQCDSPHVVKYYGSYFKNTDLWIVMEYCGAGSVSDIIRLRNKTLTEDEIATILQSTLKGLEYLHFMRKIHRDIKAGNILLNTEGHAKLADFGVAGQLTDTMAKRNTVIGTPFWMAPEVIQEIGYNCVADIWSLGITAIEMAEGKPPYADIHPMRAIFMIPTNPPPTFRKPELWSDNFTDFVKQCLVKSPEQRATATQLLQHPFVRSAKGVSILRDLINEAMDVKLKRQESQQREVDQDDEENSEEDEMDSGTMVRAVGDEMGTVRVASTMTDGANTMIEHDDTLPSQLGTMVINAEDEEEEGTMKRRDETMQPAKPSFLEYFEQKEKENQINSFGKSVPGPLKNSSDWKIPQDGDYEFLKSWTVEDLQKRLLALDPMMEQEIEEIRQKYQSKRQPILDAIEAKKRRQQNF
Protein kinase C beta type (Homo sapiens), sequence (P05771 2-671 limits assumed): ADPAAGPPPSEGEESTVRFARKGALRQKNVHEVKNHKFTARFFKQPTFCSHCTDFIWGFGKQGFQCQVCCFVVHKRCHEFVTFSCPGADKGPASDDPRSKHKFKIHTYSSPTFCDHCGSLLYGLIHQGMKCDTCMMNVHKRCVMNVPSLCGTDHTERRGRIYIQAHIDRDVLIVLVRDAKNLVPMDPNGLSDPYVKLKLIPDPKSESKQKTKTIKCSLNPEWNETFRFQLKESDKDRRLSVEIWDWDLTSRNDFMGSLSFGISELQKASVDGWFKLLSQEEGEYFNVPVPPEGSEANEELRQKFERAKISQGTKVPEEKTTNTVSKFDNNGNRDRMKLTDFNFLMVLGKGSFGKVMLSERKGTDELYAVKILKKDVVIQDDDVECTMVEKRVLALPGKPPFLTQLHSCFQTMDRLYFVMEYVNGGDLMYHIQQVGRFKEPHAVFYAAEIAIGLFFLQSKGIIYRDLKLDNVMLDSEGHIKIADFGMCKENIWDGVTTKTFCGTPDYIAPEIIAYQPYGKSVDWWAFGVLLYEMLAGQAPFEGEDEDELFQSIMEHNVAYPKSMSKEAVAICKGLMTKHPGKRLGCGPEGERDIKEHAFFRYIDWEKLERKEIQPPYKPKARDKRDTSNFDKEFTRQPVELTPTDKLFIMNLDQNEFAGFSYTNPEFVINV
Proto-oncogene tyrosine-protein kinase receptor Ret (Homo sapiens), P07949 [V804L], sequence (P07949 whole entry V804L): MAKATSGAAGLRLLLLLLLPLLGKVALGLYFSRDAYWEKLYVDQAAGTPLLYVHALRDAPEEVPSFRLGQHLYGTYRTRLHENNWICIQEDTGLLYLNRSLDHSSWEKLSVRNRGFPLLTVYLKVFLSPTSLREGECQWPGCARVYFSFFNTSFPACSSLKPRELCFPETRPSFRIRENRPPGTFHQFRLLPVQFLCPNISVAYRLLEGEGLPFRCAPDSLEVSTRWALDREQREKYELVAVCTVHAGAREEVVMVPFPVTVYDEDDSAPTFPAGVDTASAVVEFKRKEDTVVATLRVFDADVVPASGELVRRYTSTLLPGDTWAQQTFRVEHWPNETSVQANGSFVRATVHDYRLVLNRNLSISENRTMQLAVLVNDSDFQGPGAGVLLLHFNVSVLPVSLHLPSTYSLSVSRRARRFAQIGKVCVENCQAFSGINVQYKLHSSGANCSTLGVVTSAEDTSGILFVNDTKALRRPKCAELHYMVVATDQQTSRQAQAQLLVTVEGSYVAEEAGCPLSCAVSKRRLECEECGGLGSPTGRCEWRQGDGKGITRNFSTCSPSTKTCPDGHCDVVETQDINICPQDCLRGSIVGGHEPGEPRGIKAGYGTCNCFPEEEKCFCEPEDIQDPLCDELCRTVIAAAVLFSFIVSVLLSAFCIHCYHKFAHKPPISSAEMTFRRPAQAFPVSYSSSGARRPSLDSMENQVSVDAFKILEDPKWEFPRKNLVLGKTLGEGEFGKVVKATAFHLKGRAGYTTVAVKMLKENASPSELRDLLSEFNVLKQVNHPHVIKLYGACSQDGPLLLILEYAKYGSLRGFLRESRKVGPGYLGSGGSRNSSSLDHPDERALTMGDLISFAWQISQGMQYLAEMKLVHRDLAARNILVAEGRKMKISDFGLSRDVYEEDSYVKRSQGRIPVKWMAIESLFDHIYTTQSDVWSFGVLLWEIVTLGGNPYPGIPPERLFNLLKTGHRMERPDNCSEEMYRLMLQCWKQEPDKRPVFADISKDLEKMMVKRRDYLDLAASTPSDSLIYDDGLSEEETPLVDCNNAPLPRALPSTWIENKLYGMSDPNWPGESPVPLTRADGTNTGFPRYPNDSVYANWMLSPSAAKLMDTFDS
cGMP-dependent protein kinase 2 (Homo sapiens), sequence (Q13237 whole entry): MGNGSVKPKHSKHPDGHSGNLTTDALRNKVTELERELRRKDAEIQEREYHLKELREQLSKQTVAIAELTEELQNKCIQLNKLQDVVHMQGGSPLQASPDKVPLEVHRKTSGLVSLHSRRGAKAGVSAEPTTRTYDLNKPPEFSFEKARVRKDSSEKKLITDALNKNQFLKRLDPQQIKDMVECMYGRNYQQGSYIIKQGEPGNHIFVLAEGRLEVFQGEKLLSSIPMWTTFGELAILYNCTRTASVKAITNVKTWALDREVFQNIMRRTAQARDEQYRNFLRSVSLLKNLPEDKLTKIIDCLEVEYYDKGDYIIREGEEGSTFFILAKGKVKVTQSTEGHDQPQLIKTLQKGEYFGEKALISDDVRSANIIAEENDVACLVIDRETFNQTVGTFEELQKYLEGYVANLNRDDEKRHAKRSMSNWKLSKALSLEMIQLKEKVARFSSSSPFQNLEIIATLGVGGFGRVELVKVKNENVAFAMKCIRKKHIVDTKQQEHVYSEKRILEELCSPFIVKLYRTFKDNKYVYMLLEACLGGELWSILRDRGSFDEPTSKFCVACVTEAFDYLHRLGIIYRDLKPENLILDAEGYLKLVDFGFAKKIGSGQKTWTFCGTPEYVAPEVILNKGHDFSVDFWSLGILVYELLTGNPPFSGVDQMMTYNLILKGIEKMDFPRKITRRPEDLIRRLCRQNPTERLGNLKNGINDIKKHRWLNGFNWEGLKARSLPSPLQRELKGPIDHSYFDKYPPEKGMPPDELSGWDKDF
Activin receptor type-1B (Homo sapiens), sequence (P36896 whole entry): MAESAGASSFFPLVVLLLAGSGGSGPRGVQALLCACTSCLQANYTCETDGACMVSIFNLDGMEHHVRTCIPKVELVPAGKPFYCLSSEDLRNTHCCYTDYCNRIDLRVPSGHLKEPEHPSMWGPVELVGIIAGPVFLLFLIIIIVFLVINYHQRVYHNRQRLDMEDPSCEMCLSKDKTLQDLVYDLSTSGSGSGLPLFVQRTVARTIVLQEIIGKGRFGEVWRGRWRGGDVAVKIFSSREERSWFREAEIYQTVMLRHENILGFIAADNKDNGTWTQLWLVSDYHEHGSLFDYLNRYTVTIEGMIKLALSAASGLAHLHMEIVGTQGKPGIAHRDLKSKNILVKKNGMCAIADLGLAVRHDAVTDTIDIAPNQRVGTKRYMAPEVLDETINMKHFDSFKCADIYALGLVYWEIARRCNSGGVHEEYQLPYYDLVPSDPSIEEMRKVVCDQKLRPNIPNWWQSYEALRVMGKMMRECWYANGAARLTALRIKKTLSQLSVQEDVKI
Macrophage colony-stimulating factor 1 receptor (Homo sapiens), sequence (P07333 whole entry): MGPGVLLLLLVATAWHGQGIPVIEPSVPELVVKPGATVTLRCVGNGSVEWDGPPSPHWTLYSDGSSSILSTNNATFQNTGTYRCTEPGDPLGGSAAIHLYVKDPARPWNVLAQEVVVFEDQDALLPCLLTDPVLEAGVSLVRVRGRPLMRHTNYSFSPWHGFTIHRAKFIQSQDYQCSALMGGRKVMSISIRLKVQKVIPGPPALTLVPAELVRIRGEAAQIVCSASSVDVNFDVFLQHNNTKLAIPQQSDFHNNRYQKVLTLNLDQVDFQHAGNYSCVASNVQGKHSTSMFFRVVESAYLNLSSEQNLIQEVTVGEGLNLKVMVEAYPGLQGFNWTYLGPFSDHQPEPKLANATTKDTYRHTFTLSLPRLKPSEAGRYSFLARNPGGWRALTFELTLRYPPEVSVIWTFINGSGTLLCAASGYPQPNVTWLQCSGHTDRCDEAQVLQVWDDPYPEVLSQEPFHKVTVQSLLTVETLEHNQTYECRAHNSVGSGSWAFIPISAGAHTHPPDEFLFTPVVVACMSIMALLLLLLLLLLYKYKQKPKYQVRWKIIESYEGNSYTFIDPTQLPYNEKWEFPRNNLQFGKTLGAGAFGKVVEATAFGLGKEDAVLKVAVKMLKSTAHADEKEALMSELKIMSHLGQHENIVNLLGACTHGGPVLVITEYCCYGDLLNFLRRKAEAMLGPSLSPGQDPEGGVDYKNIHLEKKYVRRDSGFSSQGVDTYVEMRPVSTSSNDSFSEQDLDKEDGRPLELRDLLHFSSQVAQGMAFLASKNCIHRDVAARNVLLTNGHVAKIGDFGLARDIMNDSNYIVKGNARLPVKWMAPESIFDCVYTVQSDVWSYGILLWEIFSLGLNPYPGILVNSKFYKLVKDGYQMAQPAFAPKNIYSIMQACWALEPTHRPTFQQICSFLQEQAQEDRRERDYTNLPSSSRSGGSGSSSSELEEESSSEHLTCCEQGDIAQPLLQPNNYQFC

CCc1ccc(-c2ccc3c(c2)-c2[nH]ncc2S(=O)(=O)N3C)cc1
Activity [1]: 94% | Activity [2]: 94% | Activity [3]: 95% | Activity [4]: 73% | Activity [5]: 78% | Activity [6]: 87% | Activity [7]: 91% | Activity [8]: 68% | Activity [9]: 81% | Activity [10]: 50% | Activity [11]: 90% | Activity [12]: 86% | Activity [13]: 101% | Activity [14]: 94% | Activity [15]: 71% | Activity [16]: 97% | Activity [17]: 91% | Activity [18]: 40% | Activity [19]: 96% | Activity [20]: 96% | Activity [21]: 80% | Activity [22]: 93% | Activity [23]: 105% | Activity [24]: 96% | Activity [25]: 95% | Activity [26]: 93% | Activity [27]: 95% | Activity [28]: 101% | Activity [29]: 96% | Activity [30]: 101% | Activity [31]: 81%
